From ChEMBL document CHEMBL3817726, “Chemically Diverse Group I p21-Activated Kinase (PAK) Inhibitors Impart Acute Cardiovascular Toxicity with a Narrow Therapeutic Window” (J Med Chem, 2016)
pKi: −log10 of the molar value. ≈ marks a conversion by molar mass, not a printed value. One block for each molecule: values may come before it.

Legend:
[1] = target: Serine/threonine-protein kinase PAK 1 (Homo sapiens, UniProt Q13153); assay: Inhibition of human recombinant N-terminal 6-His-tagged PAK1 kinase domain (249 to 545 residues) expressed in Escherichia coli BL21(DE3) assessed as phosphorylation of coumarin labeled FRET peptide substrate at Ser/Thr19 preincubated for 10 mins followed by ATP addition measured after 60 mins by Z'-LYTE assay
Serine/threonine-protein kinase PAK 1, sequence (Q13153 whole entry, the tested form may be a part): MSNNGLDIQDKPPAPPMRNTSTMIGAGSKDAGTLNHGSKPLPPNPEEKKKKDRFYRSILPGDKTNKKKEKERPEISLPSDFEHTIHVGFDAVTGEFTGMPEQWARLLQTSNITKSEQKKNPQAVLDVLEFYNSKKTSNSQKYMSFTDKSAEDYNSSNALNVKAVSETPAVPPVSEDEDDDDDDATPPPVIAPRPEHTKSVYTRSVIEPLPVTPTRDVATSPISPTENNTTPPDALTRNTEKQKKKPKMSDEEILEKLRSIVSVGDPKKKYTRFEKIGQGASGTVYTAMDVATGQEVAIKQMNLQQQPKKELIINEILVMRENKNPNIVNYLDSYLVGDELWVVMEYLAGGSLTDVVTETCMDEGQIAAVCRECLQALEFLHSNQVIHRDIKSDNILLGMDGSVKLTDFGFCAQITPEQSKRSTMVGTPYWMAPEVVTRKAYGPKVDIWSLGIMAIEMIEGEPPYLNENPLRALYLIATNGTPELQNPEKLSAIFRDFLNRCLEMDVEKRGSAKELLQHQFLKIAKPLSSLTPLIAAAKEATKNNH

[2] = target: Serine/threonine-protein kinase PAK 1/PAK 2 (Homo sapiens, UniProt Q13177+Q13153); assay: Inhibition of PAK1/2 in human EBC1 cells assessed as phosphorylation of MEK1 at serine 298 after 2 hrs by HTRF assay; assay type: cell-based
[3] = target: Serine/threonine-protein kinase PAK 2 (Homo sapiens, UniProt Q13177); assay: Inhibition of human recombinant PAK2 assessed as phosphorylation of coumarin labeled FRET peptide substrate at Ser/Thr19 preincubated for 10 mins followed by ATP addition measured after 60 mins by Z'-LYTE assay
Serine/threonine-protein kinase PAK 2, sequence (Q13177 whole entry): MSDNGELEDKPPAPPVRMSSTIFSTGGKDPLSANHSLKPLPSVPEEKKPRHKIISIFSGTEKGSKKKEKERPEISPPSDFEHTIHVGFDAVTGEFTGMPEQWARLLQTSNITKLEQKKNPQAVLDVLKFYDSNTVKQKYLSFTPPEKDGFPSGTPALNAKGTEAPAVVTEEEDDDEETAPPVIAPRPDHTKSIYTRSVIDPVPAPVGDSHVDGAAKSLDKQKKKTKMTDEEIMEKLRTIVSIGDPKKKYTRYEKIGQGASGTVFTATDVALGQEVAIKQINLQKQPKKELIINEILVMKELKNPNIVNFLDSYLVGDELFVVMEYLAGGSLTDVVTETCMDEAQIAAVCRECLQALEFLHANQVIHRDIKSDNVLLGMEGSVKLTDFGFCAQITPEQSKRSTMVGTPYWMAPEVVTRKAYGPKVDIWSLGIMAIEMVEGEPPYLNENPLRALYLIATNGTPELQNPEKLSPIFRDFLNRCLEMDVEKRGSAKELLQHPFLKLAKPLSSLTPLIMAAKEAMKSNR

[4] = Fraction unbound in mouse plasma at 25 to 50 mg/kg, po; assay type: ADME, organism-based
[5] = Cmax associated with acute adverse effect in mouse at 25 to 50 mg/kg, po; assay type: ADME, organism-based; conditions: in vivo
Summary of the method: (§1)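 Mouse tolerability studies tested multiple doses, given orally or intraperitoneally. Plasma drug concentrations were measured, including at a 15 min time point. The minimum concentration associated with adverse clinical signs or death was taken as the adverse Cmax and was converted to an unbound value.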

[6] = tested on: Mus musculus; assay: fCmax associated with acute adverse effect in mouse at 25 to 50 mg/kg, po; assay type: ADME, organism-based; conditions: in vivo
Summary of the method: (§2)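 Mouse tolerability studies at multiple doses, oral or intraperitoneal. Minimum unbound plasma concentration associated with adverse effects (total Cmax converted to unbound) compared with IC50 for inhibition of MEK1 S298 phosphorylation in cells.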

[7] = Ratio of fCmax associated with acute adverse effect in mouse at 25 to 50 mg/kg, po to IC50 for PAK1/2-mediated phosphorylation of MEK1 at serine 298 in human EBC1 cells
Summary of the method: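 Mouse tolerability studies at multiple doses, given p.o. or i.p. Total plasma concentrations were converted to unbound levels. The minimum unbound Cmax linked to adverse effects was set against the cellular IC50 for inhibition of MEK1 S298 phosphorylation.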

[8] = Fraction unbound in mouse plasma at 50 to 100 mg/kg, ip; assay type: ADME, organism-based
[9] = Cmax associated with acute adverse effect in mouse at 50 to 100 mg/kg, ip; assay type: ADME, organism-based; conditions: in vivo; summary of the method: as §1
[10] = tested on: Mus musculus; assay: fCmax associated with acute adverse effect in mouse at 50 to 100 mg/kg, ip; assay type: ADME, organism-based; conditions: in vivo; summary of the method: as §2
[11] = Ratio of fCmax associated with acute adverse effect in mouse at 50 to 100 mg/kg, ip to IC50 for PAK1/2-mediated phosphorylation of MEK1 at serine 298 in human EBC1 cells; summary of the method: as §2
[12] = species on record: Homo sapiens; assay: Selectivity for human recombinant N-terminal 6-His-tagged PAK1 kinase domain (249 to 545 residues) over LCK (unknown origin)
[13] = Lipophilicity, log D of the compound at pH 7.4; assay type: physicochemical; conditions: buffer
[14] = Kinetic solubility of the compound at pH 7.4; assay type: physicochemical; conditions: buffer, read-out: Kinetic_solubility
[15] = Apparent permeability across apical to basolateral side in MDCK cells at 10 uM after 60 mins; assay type: ADME, cell-based, Canis lupus familiaris; conditions: dog
[16] = Efflux ratio of permeability across basolateral to apical side over apical to basolateral side in MDCK cells at 10 uM after 60 mins; assay type: ADME, cell-based, Canis lupus familiaris; conditions: dog
[17] = Fraction unbound in mouse plasma at 12.5 to 25 mg/kg, po; assay type: ADME, organism-based
[18] = Cmax associated with acute adverse effect in mouse at 12.5 to 25 mg/kg, po; assay type: ADME, organism-based; conditions: in vivo; summary of the method: as §1
[19] = tested on: Mus musculus; assay: fCmax associated with acute adverse effect in mouse at 12.5 to 25 mg/kg, po; assay type: ADME, organism-based; conditions: in vivo; summary of the method: as §2
[20] = Ratio of fCmax associated with acute adverse effect in mouse at 12.5 to 25 mg/kg, po to IC50 for PAK1/2-mediated phosphorylation of MEK1 at serine 298 in human EBC1 cells
Summary of the method: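 Mice were dosed at multiple levels, orally or intraperitoneally, and monitored for acute adverse signs. The minimum unbound plasma Cmax associated with adverse effects was converted from total drug concentration and compared with the cellular IC50 for phospho-MEK1 S298 inhibition.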

[21] = Plasma concentration in mouse at 25 mg/kg, po at 15 mins; assay type: ADME, organism-based
[22] = tested on: Mus musculus; assay: Toxicity in mouse assessed as mortality at 25 mg/kg, po after 2 hrs; assay type: organism-based; conditions: in vivo
Summary of the method: (§3)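 Mouse tolerability study at multiple oral doses, with lethality and clinical signs monitored after dosing. Plasma drug concentrations were measured, and the minimum unbound concentration linked to adverse effects was compared with the cellular pMEK S298 IC₅₀.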

[23] = tested on: Mus musculus; assay: Toxicity in mouse assessed as mortality at 12.5 mg/kg, po after 0.25 hrs; assay type: organism-based; conditions: in vivo
[24] = tested on: Mus musculus; assay: Toxicity in mouse assessed as mortality at 12.5 mg/kg, po after 0.5 hrs; assay type: organism-based; conditions: in vivo; summary of the method: as §3
[25] = Plasma concentration in mouse at 12.5 mg/kg, po at 0.5 hrs; assay type: ADME, organism-based
[26] = Plasma concentration in mouse at 25 mg/kg, po at 0.25 hrs
[27] = tested on: Plasma; assay: Unbound drug concentration in mouse plasma at 25 mg/kg, po at 0.25 hrs; conditions: in vivo
[28] = Cmax associated with acute adverse effect in mouse at 50 mg/kg, ip; assay type: ADME, organism-based; parameters: dose 50 mg/kg, route intraperitoneal; conditions: in vivo; summary of the method: as §1
[29] = Fraction unbound in mouse plasma at 25 mg/kg, ip; assay type: ADME, organism-based
[30] = tested on: Mus musculus; assay: fCmax associated with acute adverse effect in mouse at 25 mg/kg, ip; assay type: ADME, organism-based; conditions: in vivo; summary of the method: as §2
[31] = Ratio of fCmax associated with acute adverse effect in mouse at 25 mg/kg, ip to IC50 for PAK1/2-mediated phosphorylation of MEK1 at serine 298 in human EBC1 cells
[32] = Fraction unbound in mouse plasma at 100 mg/kg, ip; assay type: ADME, organism-based
[33] = Cmax in mouse at 100 mg/kg, ip; assay type: ADME, organism-based; parameters: dose 100 mg/kg, route intraperitoneal; conditions: in vivo
[34] = tested on: Mus musculus; assay: fCmax in mouse at 100 mg/kg, ip; assay type: ADME, organism-based; conditions: in vivo; summary of the method: as §2

SMILES: CNc1ncc2cc(-c3ccc(-n4cncc(C)c4=O)cc3Cl)c(=O)n(CCOC)c2n1
pKi [1]: 7.66
IC50 [2]: 800 nM
pKi [3]: 7.41
fraction unbound [4]: 0.059
Cmax [5]: 14000 nM
fCmax [6]: 0.85 µM
Ratio [7]: 1

SMILES: CNc1ncc2cc(-c3ccc(-n4cccc(C)c4=O)cc3Cl)c(=O)n(CCC3(F)CN(C)C3)c2n1
pKi [1]: 9.02
Selectivity ratio [12]: 57
IC50 [2]: 33 nM
logD [13]: 1.8
solubility kinetic [14]: 117 µM (≈ 59.6 µg/mL)
Papp A→B at 1 h, 10 µM [15]: 6.9 ×10⁻⁶ cm/s
efflux ratio at 1 h, 10 µM [16]: 2
pKi [3]: 8.70
fraction unbound [17]: 0.032
Cmax [18]: 2800 nM
fCmax [19]: 0.088 µM
Ratio [20]: 1
concentration at 0.25 h [21]: 2800 nM
Activity [22]: Toxic
Activity [23]: Toxic
Activity [24]: Toxic
concentration at 0.5 h [25]: 1890 nM
concentration at 0.25 h [26]: 2240 nM
Cp(f) [27]: 88 nM

Further lines, with some results ahead:

pKi [1]: 8.28
IC50 [2]: 280 nM
pKi [3]: 8.34
fraction unbound [8]: 0.076
SMILES: Cc1nccn(-c2ccc(-c3cc4cnc(NC5COC5)nc4n(CC4CCNCC4(F)F)c3=O)c(Cl)c2)c1=O (single isomer, unassigned)
Cmax [9]: 12000 nM
fCmax [10]: 0.89 µM
Ratio [11]: 1

fraction unbound [29]: 0.063
SMILES: N[C@H]1CC[C@H](CNc2nccc(Nc3cc(C(F)(F)F)ccn3)n2)CC1
Cmax [28]: 26000 nM
fCmax [30]: 1.6 µM
Ratio [31]: 1

pKi [1]: 6.03
IC50 [2]: > 30000 nM
pKi [3]: 5.64
fraction unbound [32]: 0.143
Cmax [33]: 40000 nM
fCmax [34]: 5.7 µM
SMILES: CNc1ncc2cc(-c3ccc(-n4ccc(C)cc4=O)cc3Cl)c(=O)n(C[C@H]3CNCCO3)c2n1
